In brackets after ≈: the same amount, converted by molar mass.
What was measured:
[1] = Cytotoxicity against human MEXF 276L cells; assay type: functional, cell-based; conditions: MEXF276L
In short: (§1)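 Monolayer cell survival and proliferation assay run across a panel of 36 human tumor cell lines, with IC50 determined from the resulting growth data.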

[2] = Cytotoxicity against human LXFA 526L cells at 0.01 ug/ml relative to control; assay type: functional
[3] = Cytotoxicity against human RXF 486L cells at 0.01 ug/ml relative to control; assay type: functional
[4] = tested on: DU-145; assay: Cytotoxicity against human DU145 cells at 1 ug/ml relative to control; assay type: functional
[5] = tested on: HCT-116; assay: Cytotoxicity against human HCT116 cells; assay type: functional, cell-based
In short: (§2)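 Monolayer cell survival and proliferation assay, run within a panel of 36 human tumor cell lines; IC50 determined per cell line.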

[6] = Cytotoxicity against human PXF 1752L cells; assay type: functional, cell-based; in short: as §1
[7] = Cytotoxicity against human PXF 1752L cells at 0.001 ug/ml relative to control; assay type: functional
[8] = tested on: NCI-H460; assay: Cytotoxicity against human H460 cells at 0.001 ug/ml relative to control; assay type: functional
[9] = Cytotoxicity against human PC3M cells at 1 ug/ml relative to control; assay type: functional, PC-3M
[10] = tested on: CWR22R; assay: Cytotoxicity against human 22Rv1 cells at 0.001 ug/ml relative to control; assay type: functional
[11] = tested on: PANC-1; assay: Cytotoxicity against human PANC1 cells; assay type: functional, cell-based; in short: as §1
[12] = Cytotoxicity against human LXFL 529L cells at 10 ug/ml relative to control; assay type: functional
[13] = Cytotoxicity against human LXFA 629L cells at 0.001 ug/ml relative to control; assay type: functional
[14] = Cytotoxicity against human GXF251L cells at 1 ug/ml relative to control; assay type: functional
[15] = Cytotoxicity against human LXFA 289L cells at 0.1 ug/ml relative to control; assay type: functional
[16] = Cytotoxicity against human HNXF 536L cells at 1 ug/ml relative to control; assay type: functional
[17] = Cytotoxicity against human HNXF 536L cells at 10 ug/ml relative to control; assay type: functional
[18] = Cytotoxicity against human RXF 944L cells at 0.01 ug/ml relative to control; assay type: functional
[19] = Cytotoxicity against human LXFA 526L cells at 0.001 ug/ml relative to control; assay type: functional
[20] = Cytotoxicity against human HNXF 536L cells; assay type: functional, cell-based; in short: as §2
[21] = tested on: HT-29; assay: Cytotoxicity against human HT-29 cells at 0.1 ug/ml relative to control; assay type: functional
[22] = Cytotoxicity against human LXFA 629L cells at 10 ug/ml relative to control; assay type: functional
[23] = tested on: HT-29; assay: Cytotoxicity against human HT-29 cells at 10 ug/ml relative to control; assay type: functional
[24] = Cytotoxicity against human RXF 486L cells at 0.001 ug/ml relative to control; assay type: functional
[25] = tested on: LNCaP; assay: Cytotoxicity against human LNCAP cells at 0.1 ug/ml relative to control; assay type: functional
[26] = Cytotoxicity against human LXFA 289L cells at 0.01 ug/ml relative to control; assay type: functional
[27] = tested on: PANC-1; assay: Cytotoxicity against human PANC1 cells at 10 ug/ml relative to control; assay type: functional
[28] = tested on: HT-29; assay: Cytotoxicity against human HT-29 cells at 0.01 ug/ml relative to control; assay type: functional
[29] = Cytotoxicity against human MEXF 394NL cells at 0.001 ug/ml relative to control; assay type: functional
[30] = Cytotoxicity against human PC3M cells at 0.001 ug/ml relative to control; assay type: functional, PC-3M
[31] = Cytotoxicity against human MEXF 520L cells at 1 ug/ml relative to control; assay type: functional
[32] = Cytotoxicity against human GXF251L cells at 0.01 ug/ml relative to control; assay type: functional
[33] = Cytotoxicity against human RXF 1781L cells; assay type: functional, cell-based; in short: as §1
[34] = Cytotoxicity against human MAXF 401NL cells at 0.01 ug/ml relative to control; assay type: functional
[35] = tested on: PANC-1; assay: Cytotoxicity against human PANC1 cells at 0.01 ug/ml relative to control; assay type: functional
[36] = Cytotoxicity against human BXF 1218L cells at 0.1 ug/ml relative to control; assay type: functional
[37] = Cytotoxicity against human CNXF 498NL cells at 0.001 ug/ml relative to control; assay type: functional
[38] = Cytotoxicity against human PAXF 1657L cells at 0.1 ug/ml relative to control; assay type: functional
[39] = tested on: NCI-H460; assay: Cytotoxicity against human H460 cells at 0.1 ug/ml relative to control; assay type: functional
[40] = Cytotoxicity against human BXF 1218L cells at 0.01 ug/ml relative to control; assay type: functional
[41] = Cytotoxicity against human GXF251L cells at 0.1 ug/ml relative to control; assay type: functional
[42] = Cytotoxicity against human LXFA 526L cells at 0.1 ug/ml relative to control; assay type: functional
[43] = Cytotoxicity against human OVXF 899L cells; assay type: functional, cell-based; in short: as §1
[44] = Cytotoxicity against human MEXF 394NL cells at 1 ug/ml relative to control; assay type: functional
[45] = tested on: DU-145; assay: Cytotoxicity against human DU145 cells at 0.1 ug/ml relative to control; assay type: functional
[46] = tested on: T-24; assay: Cytotoxicity against human T24 cells at 0.1 ug/ml relative to control; assay type: functional
[47] = tested on: CWR22R; assay: Cytotoxicity against human 22Rv1 cells; assay type: functional, cell-based; in short: as §2
[48] = Cytotoxicity against human MAXF 401NL cells at 1 ug/ml relative to control; assay type: functional
[49] = tested on: CWR22R; assay: Cytotoxicity against human 22Rv1 cells at 10 ug/ml relative to control; assay type: functional
[50] = Cytotoxicity against human RXF 393NL cells at 0.001 ug/ml relative to control; assay type: functional
[51] = Cytotoxicity against human RXF 944L cells at 0.1 ug/ml relative to control; assay type: functional
[52] = tested on: NCI-H460; assay: Cytotoxicity against human H460 cells at 10 ug/ml relative to control; assay type: functional
[53] = Cytotoxicity against human MEXF 276L cells at 0.1 ug/ml relative to control; assay type: functional, MEXF276L
[54] = Cytotoxicity against human LXFA 289L cells at 10 ug/ml relative to control; assay type: functional
[55] = Cytotoxicity against human PC3M cells at 0.01 ug/ml relative to control; assay type: functional, PC-3M
[56] = Cytotoxicity against human MEXF 520L cells at 0.001 ug/ml relative to control; assay type: functional
[57] = Cytotoxicity against human MEXF 276L cells at 1 ug/ml relative to control; assay type: functional, MEXF276L

Work on `C=C1[C@@H](O)[C@H]2O[C@@]2(C[C@H]2C(C)=CC[C@H]3C(C)(C)CCC[C@]23C)[C@@H](O)[C@H]1O` [EPOXYPHOLAMIN D] yielded an IC50 [1] of 4.69 µM, an IC70 [1] of 5.54 µg/mL (≈ 15.3 µM) and an IC90 [1] of 18.1 µg/mL (≈ 49.8 µM). The Activity [2] was 104%, the Activity [3] was 99% and the Activity [4] was 90%. For the same compound, the IC50 [5] was 7.7 µM, the IC70 [5] was 4.86 µg/mL (≈ 13.4 µM) and the IC90 [5] was 8.47 µg/mL (≈ 23.4 µM). For the same compound, the IC50 [6] was 2.29 µM, the IC70 [6] was 3.05 µg/mL (≈ 8.42 µM) and the IC90 [6] was 12.3 µg/mL (≈ 34 µM). The Activity [7] was 95%, the Activity [8] was 107% and the Activity [9] was 18%. The Activity [10] was 92%, the IC50 [11] was 5.43 µM and the IC70 [11] was 4.2 µg/mL (≈ 11.6 µM). For the same compound, the IC90 [11] was 8.93 µg/mL (≈ 24.6 µM), the Activity [12] was 14% and the Activity [13] was 96%. It also gave an Activity [14] of 41%, an Activity [15] of 106% and an Activity [16] of 88%. For the same compound, the Activity [17] was 5%, the Activity [18] was 138% and the Activity [19] was 109%. For the same compound, the IC50 [20] was 7.92 µM, the IC70 [20] was 5 µg/mL (≈ 13.8 µM) and the IC90 [20] was 8.7 µg/mL (≈ 24 µM). The Activity [21] was 108%, the Activity [22] was 6% and the Activity [23] was 1%. For the same compound, the Activity [24] was 95%, the Activity [25] was 103% and the Activity [26] was 101%. The Activity [27] was 7%, the Activity [28] was 113% and the Activity [29] was 97%. It also gave an Activity [30] of 120%, an Activity [31] of 86% and an Activity [32] of 100%. For the same compound, the IC50 [33] was 11.8 µM, the IC70 [33] was 7.69 µg/mL (≈ 21.2 µM) and the IC90 [33] was 13.8 µg/mL (≈ 38 µM). It also gave an Activity [34] of 110%, an Activity [35] of 92% and an Activity [36] of 104%. For the same compound, the Activity [37] was 102%, the Activity [38] was 92% and the Activity [39] was 91%. The Activity [40] was 94%, the Activity [41] was 112% and the Activity [42] was 115%. For the same compound, the IC50 [43] was 8.19 µM, the IC70 [43] was 5.62 µg/mL (≈ 15.5 µM) and the IC90 [43] was 10.7 µg/mL (≈ 29.4 µM). The Activity [44] was 78%, the Activity [45] was 88% and the Activity [46] was 104%. For the same compound, the IC50 [47] was 2.48 µM, the IC70 [47] was 3.06 µg/mL (≈ 8.45 µM) and the IC90 [47] was 10.6 µg/mL (≈ 29.4 µM). For the same compound, the Activity [48] was 48%, the Activity [49] was 11% and the Activity [50] was 98%. It also gave an Activity [51] of 95%, an Activity [52] of 3% and an Activity [53] of 98%. For the same compound, the Activity [54] was 39%, the Activity [55] was 101% and the Activity [56] was 97%. It also gave an Activity [57] of 59%.

Reference: ChEMBL document CHEMBL1649383, “Mode of action of epoxyphomalins A and B and characterization of related metabolites from the marine-derived fungus Paraconiothyrium sp” (J Nat Prod, 2010)
